From paper PMC4288442 (Biochemical and biophysical research communications, 2013)
Non-standard residues stand in square brackets, D forms with d. Residues, ends and D or L forms follow the SMILES beside them. Nle = CCCC[C@H](N)C(=O)O

Target: wild type (NL4-3) HIV-1 protease (Human immunodeficiency virus type 1 group M subtype B, UniProt P12497)
Assay: FRET-based enzyme inhibition assay, wild type
Assay type: biochemical
How it was run: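 Commercial wild-type NL4-3 HIV-1 protease, supplied at 0.3 mg/ml, assayed by FRET with a fluorogenic HIV-1 substrate. Peptide test compounds carry a reduced (-CH2-NH-) bond in place of the labile peptide bond so the protease cannot cleave them. IC50 is the average of three independent experiments, with SD.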

| Compound | IC50 [µM] |
| --- | --- |
| CCCC[C@H](NC(=O)[C@H](C)NC(=O)[C@H](CCC(=O)O)NC(=O)[C@@H](N)Cc1ccccc1)C(=O)O [Compound 7a, Phe-Glu-Ala-Nle] (H-FEA[Nle]-OH) | > 1 |
| CC(C)C[C@H](NC(=O)[C@@H](NC(=O)[C@@H](N)CCCNC(=N)N)C(C)C)C(=O)O [Compound 7b, Arg-Val-Leu] (H-Arg-Val-Leu-OH) | > 1 |
